Measurements taken from article PMC8428831 (Plant Biotechnology Journal, 2021).
pKd: −log10 of the molar value.

Assays:
CgS = biological target: T1, CgS (Arabidopsis thaliana, UniProt P55217); assay: Micro Scale Thermophoresis; type: binding
T1 sequence (P55217 69-563): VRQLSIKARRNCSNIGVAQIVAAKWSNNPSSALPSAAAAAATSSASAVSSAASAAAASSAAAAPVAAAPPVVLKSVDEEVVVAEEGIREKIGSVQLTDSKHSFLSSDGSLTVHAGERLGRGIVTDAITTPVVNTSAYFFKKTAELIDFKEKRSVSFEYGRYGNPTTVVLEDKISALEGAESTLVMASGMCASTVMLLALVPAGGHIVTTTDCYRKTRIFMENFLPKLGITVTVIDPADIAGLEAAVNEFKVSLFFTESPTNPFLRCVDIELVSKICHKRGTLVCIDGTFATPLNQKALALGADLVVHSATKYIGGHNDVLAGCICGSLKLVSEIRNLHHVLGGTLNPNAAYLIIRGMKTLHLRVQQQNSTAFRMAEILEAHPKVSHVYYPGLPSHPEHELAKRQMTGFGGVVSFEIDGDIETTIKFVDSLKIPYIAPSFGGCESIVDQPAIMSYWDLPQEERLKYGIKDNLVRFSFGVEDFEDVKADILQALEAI
Summary of the method: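 Purified recombinant AtCgS labelled with an amine-reactive fluorophore, 100 nM per capillary. Incubated with a dilution series of test compound and measured by microscale thermophoresis (Monolith NT.115). Baseline normalised to the mean of the three lowest concentrations. Signal fitted to a single-site binding model to give Kd.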

[1] = system: methionine auxotroph E. coli transformed with AtCgS; type: cell-based; conditions: for Bacterial growth with external methionine / Bacterial growth without external methionine: 50 µM compound, M9 minimal media; for Bacterial growth with external methionine: methionine 40 mg/L; for Bacterial growth without external methionine: no methionine
Summary of the method: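 Methionine-auxotroph E. coli LE392 carrying pQE-30–AtCgS grown in M9 minimal medium with IPTG, with or without 40 mg/L methionine. Test compound at 50 µM final, or a concentration series, from a 50 mM DMSO stock; DMSO-only controls (0.1%). OD600 read every 20 min for about 1000 min at 37 °C with orbital shaking. Curve slopes from a linear fit; slope ratio versus DMSO, in duplicate.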

Cc1cc(O)nc(-c2cccc(NC(=O)c3c(O)cccc3F)c2)n1 [CGSI‐1, 2‐fluoro‐6‐hydroxy‐N‐(3‐(4‐hydroxy‐6‐methylpyrimidin‐2‐yl)phenyl)benzamide]
pKd (CgS): 4.53
Bacterial growth with external methionine [1]: not active in its presence
Bacterial growth without external methionine [1]: active in the absence of methionine
Bacterial growth curves, dose–response without external methionine ([1]; variable concentrations, M9, no methionine): clear dose–response behaviour
Bacterial growth curves, dose–response with external methionine ([1]; variable concentrations, M9, with methionine): no effect

C#CCC(N)C(=O)O (stereo not shown) [PAG, propargyl‐glycine, reference compound]
Bacterial growth with external methionine [1]: the cells grew in the presence of PAG
Bacterial growth without external methionine [1]: significantly inhibits cell growth
